Experiments:
[1] = system: KAP1 target genes in HCT116 (CDK9 inhibition); assay: RT-qPCR of KAP1 target genes after flavopiridol treatment; type: cell-based; settings: HCT116, 1 μM, 2 and 4 hr; relative to DMSO, normalized to U6, n=3; Figure 2M
[2] = system: CDK9; assay: Co-IP from HCT116 nuclear extracts: CDK9; type: binding; settings: Figure 6B
In short: (§1)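 Tagged proteins were expressed in HCT116 cells by transfection for 48 hr. Nuclei were released by hypotonic swelling and 27-gauge needle lysis, then extracted for 45 min at 4°C in buffer C brought to 420 mM NaCl. Chromatin was digested with MNase (5 mM CaCl2, 10 min, 37°C). Clarified extract was bound to StrepTactin agarose for 2 hr at 4°C, washed 4X and eluted with desthiobiotin. Blots loaded 1% input.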

[3] = system: KAP1 target genes in shKAP1 HCT116 cells; assay: Reconstitution assay, RT-qPCR of KAP1 target genes; type: cell-based
[4] = system: Pol II (RPB1); assay: AP / IP / co-IP from HCT116 nuclear extracts: Pol II; type: binding; settings: MNase, endogenous IP, Figures 2C, 2D, 6B
In short: as §1

[5] = system: CDK9 at KAP1 target gene promoters; assay: ChIP-qPCR of CDK9 after reconstitution; type: cell-based; settings: shKAP1 HCT116 reconstituted, n=3, Figure 6F
In short: (§2)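 shKAP1 HCT116 cells were transfected with 1 µg epitope-tagged plasmid (PolyJet) and harvested after 48 hr. Cells were crosslinked in 0.5% formaldehyde (10 min, room temperature), quenched with 150 mM glycine and lysed in Farnham buffer at 10×10^6 cells/mL. Beads were washed in RIPA, low-salt, high-salt (500 mM NaCl), LiCl and TE buffers, eluted in NaHCO3/SDS (30 min, 65°C) and de-crosslinked with proteinase K (4 hr, 65°C), then read by qPCR.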

[6] = system: KAP1 target gene promoters; assay: FLAG ChIP-qPCR of reconstituted KAP1 proteins; type: cell-based; settings: shKAP1 HCT116, FLAG ChIP-qPCR, % Input, n=3, Figures 5I, 6F
In short: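 Epitope-tagged KAP1 was re-expressed in shKAP1 HCT116 cells by 1 µg plasmid transfection over 48 hr. Anti-FLAG ChIP used 0.5% formaldehyde crosslinking (10 min) and 150 mM glycine quench. Beads were washed 4 times with each of RIPA, low-salt, high-salt, LiCl and TE buffers. Elution was 30 min at 65°C, de-crosslinking 4 hr at 65°C with proteinase K, and read-out was qPCR.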

[7] = system: SMAD2 at KAP1 target gene promoters; assay: ChIP-qPCR of SMAD2 after reconstitution; type: cell-based; settings: shKAP1 HCT116 reconstituted, n=3, Figure 6F
In short: as §2

[8] = system: Pol II at KAP1 target gene promoters; assay: ChIP-qPCR of Pol II after reconstitution; type: cell-based; settings: shKAP1 HCT116 reconstituted, n=3, Figure 6F
In short: as §2

[9] = system: SMAD2; assay: AP / IP / co-IP from HCT116 nuclear extracts: SMAD2; type: binding; settings: Figures 3G–3I, 6B
In short: as §1

| Compound | expression of KAP1 target genes after flavopiridol [1] | association with CDK9 in nuclear extracts [2] | restoration of KAP1 target gene expression (WT and point mutants) ([3]; shKAP1 HCT116, 48 hr, relative to shNT+GFP, normalized to RPL19, n=3, Figure 5H) | restored expression of all tested genes over GFP-expressing cells ([3]; shKAP1 HCT116, n=3, Figure 6E) | association with Pol II in nuclear extracts [4] | promoter recruitment of CDK9 [5] | localization to KAP1 target gene promoters [6] | localization to KAP1 target gene promoters ([6]; listed as WT KAP1) | promoter recruitment of SMAD2 [7] | promoter recruitment of Pol II [8] | association with SMAD2 in nuclear extracts [9] | association with SMAD2 in nuclear extracts ([9]; listed as WT KAP1) |
| --- | --- | --- | --- | --- | --- | --- | --- | --- | --- | --- | --- | --- |
| CN1CC[C@H](c2c(O)cc(O)c3c(=O)cc(-c4ccccc4Cl)oc23)[C@H](O)C1 [flavopiridol, Flavopiridol] | dampened expression of KAP1 target genes |  |  |  |  |  |  |  |  |  |  |  |
| KAP1: wild-type KAP1, STREP- or FLAG-tagged |  | associates with all three factors | restored KAP1 target gene expression | ~ 2 fold | co-purifies with both ectopically expressed and endogenous KAP1 | facilitate recruitment of Pol II and CDK9 | able to localize to both C1 (SMAD2+) and C2/C3 (SMAD2-) gene promoters | localized to all tested gene promoters | only facilitated SMAD2 recruitment to C1 (SMAD2+) gene promoters | facilitate recruitment of Pol II and CDK9 | interactions between ectopically expressed and endogenous proteins | associates with all three factors |

From paper PMC7305985 (Molecular cell, 2020)
